# Activity calls are given as the source filed them. The calls are words filed in the database; no cut-off is given here.
# Legend:
# A-375 [1] = assay: Induction of apoptosis in human A375 cells assessed as necrotic cells at 2 uM after 24 hrs by Annexin V-FITC/PI staining based flow cytometry (reference value: 1.55%); type: functional
# [2] = molecular target: T1, Serine/threonine-protein kinase B-raf (Homo sapiens, UniProt P15056); assay: Inhibition of recombinant human full length GST-tagged wild type BRAF expressed in baculovirus expression system using recombinant human full length N-terminal His-tagged MEK1 as substrate preincubated for 1 hr followed by substrate addition measured after 25 mins
# T1 sequence (P15056 whole entry): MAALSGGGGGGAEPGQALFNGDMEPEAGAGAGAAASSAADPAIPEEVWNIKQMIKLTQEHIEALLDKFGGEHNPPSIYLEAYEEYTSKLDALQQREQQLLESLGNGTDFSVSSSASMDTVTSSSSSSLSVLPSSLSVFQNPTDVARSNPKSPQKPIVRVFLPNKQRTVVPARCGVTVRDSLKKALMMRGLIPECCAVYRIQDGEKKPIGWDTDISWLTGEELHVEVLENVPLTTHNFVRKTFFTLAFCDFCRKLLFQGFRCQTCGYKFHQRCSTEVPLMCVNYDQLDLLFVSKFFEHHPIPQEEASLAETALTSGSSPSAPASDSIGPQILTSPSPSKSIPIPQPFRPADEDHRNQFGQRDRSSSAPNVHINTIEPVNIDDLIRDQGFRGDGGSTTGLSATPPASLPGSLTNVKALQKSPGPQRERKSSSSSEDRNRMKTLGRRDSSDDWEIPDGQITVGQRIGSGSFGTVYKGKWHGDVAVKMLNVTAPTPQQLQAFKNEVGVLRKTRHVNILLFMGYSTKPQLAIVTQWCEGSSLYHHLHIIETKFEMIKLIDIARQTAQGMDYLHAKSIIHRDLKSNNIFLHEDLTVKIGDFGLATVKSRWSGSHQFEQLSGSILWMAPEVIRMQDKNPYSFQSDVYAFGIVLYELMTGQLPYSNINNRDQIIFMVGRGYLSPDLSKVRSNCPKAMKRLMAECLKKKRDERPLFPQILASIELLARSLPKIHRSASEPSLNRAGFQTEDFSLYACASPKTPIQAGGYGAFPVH
# A-375 [3] = assay: Induction of apoptosis in human A375 cells assessed as late apoptotic cells at 10 uM after 24 hrs by Annexin V-FITC/PI staining based flow cytometry (reference value: 4.26%); type: functional
# A-375 [4] = assay: Induction of apoptosis in human A375 cells assessed as necrotic cells at 2.5 uM after 24 hrs by Annexin V-FITC/PI staining based flow cytometry (reference value: 1.61%); type: functional
# A-375 [5] = assay: Cell cycle arrest in human A375 cells assessed as accumulation at S phase at 10 uM after 24 hrs by propidium iodide staining based flow cytometry (reference value: 21.3%); type: functional
# A-375 [6] = assay: Cell cycle arrest in human A375 cells assessed as accumulation at G2/M phase at 2 uM after 72 hrs by propidium iodide staining based flow cytometry (reference value: 5.1%); type: functional
# A-375 [7] = assay: Cell cycle arrest in human A375 cells assessed as accumulation at G1 phase at 10 uM after 24 hrs by propidium iodide staining based flow cytometry (reference value: 73.6%); type: functional
# A-375 [8] = assay: Induction of apoptosis in human A375 cells assessed as viable cells at 20 uM after 24 hrs by Annexin V-FITC/PI staining based flow cytometry (reference value: 88.7%); type: functional; settings: A-375, 24 h, read-out: Activity
# [9] = molecular target: T1, Serine/threonine-protein kinase B-raf; assay: Inhibition of wild type BRAF in human WM1361 cells assessed as decrease in ERK1/2 phosphorylation up to 5 uM after 30 mins by Western blot analysis; type: cell-based
# Mus musculus = assay: Toxicity in nude mouse xenografted with human A375 cells assessed as body weight loss at 5 to 10 mg/kg, ip administered every second day for 14 days and measured every 2 days; type: organism-based; settings: in vivo
# Outline: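 Nude mice bearing subcutaneous right-flank A375 xenografts (3×10⁶ cells in cold PBS) were randomized into groups of 5 at about 100 mm³. Compounds were suspended in olive oil and given intraperitoneally every second day for 14 days. Body weight was recorded every two days.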
# A-375 [10] = assay: Induction of apoptosis in human A375 cells assessed as necrotic cells at 2 uM after 72 hrs by Annexin V-FITC/PI staining based flow cytometry (reference value: 1.55%); type: functional
# A-375 [11] = assay: Induction of apoptosis in human A375 cells assessed as necrotic cells at 10 uM after 24 hrs by Annexin V-FITC/PI staining based flow cytometry (reference value: 1.61%); type: functional
# [12] = tested on: Serine/threonine-protein kinase B-raf (Homo sapiens), P15056 [V600E]; assay: Inhibition of BRAF V600E mutant in human A375 cells assessed as decrease in MEK1/2 phosphorylation after 30 mins by Western blot analysis; type: cell-based
# Chain of Serine/threonine-protein kinase B-raf (Homo sapiens), P15056 [V600E] (P15056 whole entry V600E): as the sequence (P15056 whole entry) above, with V600E counted along it
# Outline: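 A375 cells treated with compound at 0, 0.05, 0.1 and 0.5 µM, then PBS-rinsed and lysed in RIPA with protease inhibitors on ice for 30 min. Lysate was cleared at 12,000 g, 4 °C, and protein assayed by BCA. Samples run on SDS-PAGE and transferred to PVDF. Membranes were milk-blocked, probed with primary antibody (1:500) overnight at 4 °C, then secondary antibody (1:5000) for 1 h at room temperature.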
# A-375 [13] = assay: Cell cycle arrest in human A375 cells assessed as accumulation at S phase at 20 uM after 24 hrs by propidium iodide staining based flow cytometry (reference value: 21.3%); type: functional
# A-375 [14] = assay: Cell cycle arrest in human A375 cells assessed as accumulation at S phase at 2 uM after 24 hrs by propidium iodide staining based flow cytometry (reference value: 21.3%); type: functional
# A-375 [15] = assay: Cell cycle arrest in human A375 cells assessed as accumulation at G1 phase at 2.5 uM after 24 hrs by propidium iodide staining based flow cytometry (reference value: 73.6%); type: functional
# [16] = molecular target: Mitogen-activated protein kinase 8 (Homo sapiens, UniProt P45983); assay: Inhibition of N-terminal flag-tagged JNK1 (unknown origin) expressed in baculovirus expression system after 60 mins in presence of [gamma-32P]ATP by topcount scintillation method
# Chain of Mitogen-activated protein kinase 8 (P45983 whole entry): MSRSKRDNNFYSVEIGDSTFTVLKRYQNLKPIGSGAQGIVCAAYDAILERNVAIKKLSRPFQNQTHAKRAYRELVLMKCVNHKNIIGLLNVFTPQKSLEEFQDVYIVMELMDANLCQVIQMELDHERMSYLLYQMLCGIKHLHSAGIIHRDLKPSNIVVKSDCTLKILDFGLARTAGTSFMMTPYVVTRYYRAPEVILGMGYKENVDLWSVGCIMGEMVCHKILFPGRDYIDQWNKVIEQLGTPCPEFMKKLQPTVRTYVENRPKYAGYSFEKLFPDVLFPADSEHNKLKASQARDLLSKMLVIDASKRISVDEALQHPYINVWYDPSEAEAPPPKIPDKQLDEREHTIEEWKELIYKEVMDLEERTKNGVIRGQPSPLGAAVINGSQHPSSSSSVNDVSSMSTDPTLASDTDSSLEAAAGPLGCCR
# Outline: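 Baculovirus-expressed N-terminal FLAG-tagged kinases in 25 mM HEPES pH 7.5, 10 mM Mg acetate, 1 mM DTT, 0.5 µM ATP plus [γ-³²P]ATP, 50 µL. p38α: 100 ng enzyme, MBP substrate. JNK1: 10 ng enzyme, 1 µg c-Jun. Compound and enzyme preincubated 5 min, ATP started the reaction, 60 min at 30 °C. Stopped with 10% TCA, filtered, washed with 3% phosphoric acid, counted by TopCount.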
# HT-29 = assay: Antiproliferative activity against human HT-29 cells after 48 hrs by MTT assay; type: functional; settings: HT-29, 48 h
# Outline: (§1)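 MTT reduction assay. Cell lines grown to log phase in DMEM with 10% FBS (A375 in DMEM with sodium pyruvate added), seeded at 10⁴ cells/well in 96-well plates. Three replicate wells per concentration, each assay run three times, GI50 averaged.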
# A-375 [17] = assay: Induction of apoptosis in human A375 cells assessed as late apoptotic cells at 2 uM after 48 hrs by Annexin V-FITC/PI staining based flow cytometry (reference value: 3.61%); type: functional
# Outline: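 Apoptosis time course. A375 cells in 24-well plates (about 10⁵/well) at 2 µM for 0, 24, 48 and 72 h. Harvested by trypsin, washed in PBS, stained 15 min at room temperature in the dark with Annexin V-FITC/PI, analysed by flow cytometry.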
# HCT-116 = assay: Antiproliferative activity against human HCT116 cells after 48 hrs by MTT assay; type: functional; settings: HCT-116, 48 h; outline: as §1
# A-375 [18] = assay: Induction of apoptosis in human A375 cells assessed as viable cells at 2.5 uM after 24 hrs by Annexin V-FITC/PI staining based flow cytometry (reference value: 88.7%); type: functional; settings: A-375, 24 h, read-out: Activity
# A-375 [19] = assay: Effect on total ERK1/2 protein level in human A375 cells after 30 mins by Western blot analysis; type: ADME, cell-based; settings: a-375, 0.5 h
# Outline: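 Western blot. Cells rinsed in cold PBS, lysed 30 min on ice in RIPA with protease inhibitors (1:100), cleared at 12,000 g, 4 °C. Protein measured by BCA, resolved by SDS-PAGE, transferred to PVDF, blocked in skim milk. Primary antibodies 1:500 overnight at 4 °C; secondary 1:5000 for 1 h at room temperature.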
# A-375 [20] = assay: Induction of apoptosis in human A375 cells assessed as early apoptotic cells at 20 uM after 24 hrs by Annexin V-FITC/PI staining based flow cytometry (reference value: 5.45%); type: functional
# A-375 [21] = assay: Induction of apoptosis in human A375 cells assessed as viable cells at 2 uM after 24 hrs by Annexin V-FITC/PI staining based flow cytometry (reference value: 89.4%); type: functional; settings: A-375, 24 h, read-out: Activity
# A-375 [22] = assay: Cell cycle arrest in human A375 cells assessed as accumulation at G2/M phase at 10 uM after 24 hrs by propidium iodide staining based flow cytometry (reference value: 5.1%); type: functional
compound,measurement,setting,value
COc1cccc(C2=NN(C(=S)Nc3ccccc3)C(c3ccc4c(c3)OCCO4)C2)c1 (stereo not given),Activity,A-375 [1],2.56%
same,IC50,[2],> 200 µM
same,Activity,A-375 [3],10.8%
same,Activity,A-375 [4],3.46%
same,Activity,A-375 [5],13.8%
same,Activity,A-375 [6],36.8%
same,Activity,A-375 [7],68.1%
same,viability at 20 µM,A-375 [8],36.2%
same,inhibition,[9],inactive
same,Activity,Mus musculus,Non-Toxic
same,Activity,A-375 [10],2.24%
same,Activity,A-375 [11],2.6%
same,inhibition,[12],Dose-dependent effect
same,Activity,A-375 [13],16.9%
same,Activity,A-375 [14],17.3%
same,Activity,A-375 [15],72.3%
same,IC50,[16],> 200 µM
same,GI50,HT-29,2.92 µM
same,Activity,A-375 [17],5.37%
same,GI50,HCT-116,> 200 µM
same,viability at 2.5 µM,A-375 [18],74.4%
same,Activity,A-375 [19],Non-Toxic
same,Activity,A-375 [20],49.6%
same,viability at 2 µM,A-375 [21],80.8%
same,Activity,A-375 [22],18.1%
